# Source: PubChem
# Shown are actives, neighbours in structure and some others; about 4.6% of the full set was active somewhere.
# TAAR1 antag – antagonists of human TAAR1; Q96RJ0; CHO RD-HGA16 TAAR1, Fluo-8 calcium fluorescence, antagonist; inhibition, % at 3 µM; 1.5% of 360,000 active; AID 624466;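 active = inhibition above a per-plate cutoff, the mean inhibition of test compounds on that plate plus 3 SD, cut at about 49% in these data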
# Target sequence (Q96RJ0 whole entry, looked up): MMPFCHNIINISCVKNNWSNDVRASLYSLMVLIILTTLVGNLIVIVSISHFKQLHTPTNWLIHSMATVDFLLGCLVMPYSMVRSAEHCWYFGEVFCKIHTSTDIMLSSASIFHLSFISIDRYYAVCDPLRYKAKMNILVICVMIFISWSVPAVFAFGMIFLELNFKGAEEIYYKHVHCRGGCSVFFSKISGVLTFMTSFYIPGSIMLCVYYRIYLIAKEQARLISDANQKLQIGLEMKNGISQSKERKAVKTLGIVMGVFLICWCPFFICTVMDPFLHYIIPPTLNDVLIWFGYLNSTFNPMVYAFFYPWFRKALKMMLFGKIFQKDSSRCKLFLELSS
#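 System: CHO RD-HGA16 cells bearing hTAAR1. Reagent: EC80 β-phenethylamine stimulus. Schedule: seeding 17-24 h prior, 75-min 37 °C, 30-min RT dye loading. Signal: Fluo-8 intracellular calcium dye fluorescence, real-time kinetic reads. Read-out: % inhibition from peak post-agonist over basal fluorescence ratio. Benchmarks: vehicle wells and EC80 agonist wells. Replicates: n of 1.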
# OX1R antag-1 – OX1R (human) antagonism; inhibition, % at 6.6 µM; 1.8% of 330,000 active; O43613; OX1R-expressing cells, FRET antagonist read-out; in the data active = inhibition mostly above about 38%, no sharp cut-off; inactive = mostly below about 40%
# GPR7 antag – human neuropeptides B/W receptor 1 antagonism; GPR7-expressing cells, fluorescence antagonist assay; inhibition, % at 4.4 µM; 1.1% of 290,000 active; in the data active = inhibition above about 16%, passing the limit was not always enough;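 note: cells stimulated with the agonist NPW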
# Target sequence (P48145 whole entry, looked up): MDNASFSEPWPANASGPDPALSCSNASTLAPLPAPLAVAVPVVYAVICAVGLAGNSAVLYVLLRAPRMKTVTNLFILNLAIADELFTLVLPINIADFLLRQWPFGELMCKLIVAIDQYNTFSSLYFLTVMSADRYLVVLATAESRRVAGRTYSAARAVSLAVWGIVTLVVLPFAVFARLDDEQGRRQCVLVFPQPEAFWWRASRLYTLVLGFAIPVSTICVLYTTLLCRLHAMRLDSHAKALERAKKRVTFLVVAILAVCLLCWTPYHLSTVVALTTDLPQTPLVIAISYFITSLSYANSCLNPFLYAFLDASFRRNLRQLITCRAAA
# TAAR1 agonist – human TAAR1 agonism; 0.99% of 360,000 active; Q96RJ0; AID 624467; activation, % at 3 µM; CHO RD-HGA16 TAAR1, Fluo-8 calcium fluorescence; vehicle wells 0%, saturating PEA agonist 100%;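 active = activation above the mean activation of all test compounds in the run plus 3 SD, cut at about 38% in these data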
#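 Signal – calcium-sensitive Fluo-8 signal, excitation 470-495, emission 515-575 nm · System – RD-HGA16 (CHO) cells co-expressing Gα16 and hTAAR1 · Incubation – 17-24 h seeding, 75 min 37 °C dye, 30 min RT · Compound dosing – 3 µM single concentration · Repeats – no replicates (n 1)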
# CHO parental Ca – signal in parental CHO cells, OX1R antagonist counter-screen. 0.63% of 330,000 active. parental CHO-K1, ATP-induced calcium, Fluo-8 fluorescence. inhibition, % at 5.6 µM;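 active = inhibition above that plate's mean sample inhibition plus 3 SD, cut at about 26% in these data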
#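 Assay system: untransfected parental CHO cell line. Also added: ATP agonist challenge. Dosing: one dose, 5.6 µM nominal. Measured by: Fluo-8 fluorescence. Read-out: % inhibition. Benchmarks: ATP wells versus no-ATP DMSO wells. Repeats: no replicates.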
# OX1R antag-2 – antagonists of human orexin 1 receptor; 0.43% of 330,000 active; inhibition, % at 5 µM; O43613; CHO/OX1R cells, Fluo-8 calcium fluorescence, orexin A; AID 434989;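 active = inhibition above its plate's threshold, mean inhibition of all tested compounds on the plate plus 3 SD, cut at about 37% in these data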
# OX1R Ca confirm – confirmation of human orexin 1 receptor antagonists | shares compounds with OX1R antag-2 | CHO/OX1R cells, orexin A calcium Fluo-8 fluorescence | inhibition, % at 5 µM | 38% of 1,100 active | AID 492963; in the data active = inhibition above about 29%
# CHO Ca counter – signal in parental CHO cells, OX1R antagonist counter-screen; parental CHO-K1, ATP-induced calcium, Fluo-8 fluorescence; inhibition, % at 5.6 µM; shares compounds with OX1R antag-2; 9.3% of 1,100 active;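 active = inhibition above a per-plate limit, the mean inhibition of that plate's test compounds plus 3 SD, cut at about 25% in these data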
# A number is an active result; . = inactive; / = no result shown.
SMILES,TAAR1 antag,OX1R antag-1,GPR7 antag,TAAR1 agonist,CHO parental Ca,OX1R antag-2,OX1R Ca confirm,CHO Ca counter
COc1ccc(OC)c(S(=O)(=O)Nc2ccc(Oc3ccccc3)cc2)c1,.,.,.,.,.,.,.,.
C[C@H](CO)N1C[C@H](C)[C@@H](CN(C)Cc2ccc(Cl)c(Cl)c2)Oc2c(NC(=O)Cc3ccccc3)cccc2C1=O,71,.,/,.,.,56,.,.
O=C(CNS(=O)(=O)c1ccccc1)OCC(=O)c1ccc(Br)cc1,.,.,.,.,.,.,/,/
CC(=O)c1ccc(N2CCN(C(=S)Nc3ccc(Cl)c(Cl)c3)CC2)cc1,.,.,.,.,.,.,/,/
CCOC(=O)N1CCN(C(=O)c2ccc3c(c2)NC(=O)C(N2CCOCC2)S3)CC1 (centres undefined),.,.,.,.,.,.,.,.
COc1ccc(S(=O)(=O)N2CCc3ccccc3C2)cc1,.,.,.,.,.,.,/,/
C=CCCC1CN(Cc2ccc(OC)cc2)S(=O)(=O)c2c(Oc3ccc(C(C)C)cc3)cccc2O1 (centres undefined),.,/,/,.,/,/,/,/
O=C(OCCN1C(=O)c2cccc3c(N4CCOCC4)ccc(c23)C1=O)c1cc(Cl)cc(Cl)c1,/,/,.,/,/,/,/,/
COC(=O)[C@]12C[C@H](CC(=O)N3CCC(c4ccccc4)CC3)C(=O)N(CCc3ccc(OC)c(OC)c3)C1=C[C@H](C(C)(C)C)O[C@@H]2C,.,/,/,.,/,/,/,/
O=C(COC(=O)CN1C(=O)NC2(CCCC2)C1=O)NCc1ccc(Cl)cc1Cl,.,.,/,.,.,.,/,/
CCCCCCCCN1C(=O)[C@H](CC(=O)NCCCCc2ccccc2)C[C@@]2(C(=O)OC)CCCCC=C12,.,/,/,.,/,/,/,/
Cc1ccc(/C=C/C(=O)N(Cc2cccs2)C2CCS(=O)(=O)C2)cc1 (centres undefined),.,.,.,.,.,.,/,/
Cc1cc([N+](=O)[O-])ccc1NCc1ccccc1,/,.,.,/,.,50,.,.
COc1cc(/C=C(\C#N)c2nc3ccccc3s2)cc([N+](=O)[O-])c1O,.,/,.,.,/,/,/,/
CCCn1c(=N)c(C(=O)NCc2ccc3c(c2)OCO3)cc2c(=O)n3cccc(C)c3nc21,.,.,.,.,.,.,/,/
CC(Oc1ccc(Br)cc1Cl)C(=O)Nc1ccncc1 (centres undefined),.,.,.,.,.,.,33,.
O=C(Nc1cccc(Cl)c1)Nc1nc(-c2ccc(Cl)cc2)cs1,.,.,.,.,.,.,.,60
CCNC(=O)Nc1cc(S(=O)(=O)Nc2ccc(OC)cc2)ccc1N1CCOCC1,/,.,/,/,.,41,36,75
CC(C)N1CC(=O)N2CSCC2C1=O (centres undefined),.,/,/,.,/,/,/,/
CCOC(=O)c1ccc(NC(=O)c2cccc(S(=O)(=O)N3c4ccccc4CC3C)c2)s1 (centres undefined),63,.,.,.,.,.,.,25
CCOC(=O)c1c(NC(=S)NNS(=O)(=O)c2ccc(Br)cc2)sc2c1CCCCC2,.,.,.,.,.,.,/,/
O=C(Nc1nn[nH]n1)c1cc(-c2ccc(Cl)c(Cl)c2Cl)nc2ccccc12,.,.,.,.,.,.,/,/
CCc1cccc2cc3c(N)c(C(=O)Nc4ccc(S(=O)(=O)N5CCCC5)cc4)sc3nc12,65,.,.,.,.,.,.,.
COC(=O)C(Cc1ccccc1)NC(=O)CCc1c[nH]c2ccccc12 (centres undefined),.,.,.,.,.,.,37,.
Cc1cc(N2CCN(C(=O)OC(C)(C)C)C[C@@H]2C)ccc1N1C[C@@H](C)O[C@@H](C)C1,.,/,/,.,/,/,/,/
SMILES,TAAR1 antag,OX1R antag-1,GPR7 antag,TAAR1 agonist,CHO parental Ca,OX1R antag-2,OX1R Ca confirm,CHO Ca counter
CCOc1ccc(CCNC(=O)C2CCN(S(=O)(=O)N3CCC(C)CC3)CC2)cc1OCC,.,.,.,.,.,.,/,/
COc1ccccc1N1CCN(c2cc(C)nc3nc(C)nn23)CC1,.,.,.,.,.,.,.,.
O=[N+]([O-])c1ccc(Nc2ccc3ccccc3c2)nc1,.,.,.,.,.,46,.,.
Cn1c(=O)c(Nc2ccc(O)cc2)c2c3c(cccc31)C(=O)c1ccccc1-2,.,.,.,.,.,.,/,/
COc1cccc(C2=Nn3c(nnc3-c3ccccc3O)SC2)c1,.,.,.,.,.,.,/,/
Cc1occc(=O)c1OCc1ccc(Cl)cc1Cl,.,.,.,.,.,.,/,/
COc1ccc(CN2CCC(C)(Oc3ccc(C(C)=O)cc3)C2)c2ccccc12 (centres undefined),.,/,/,.,/,/,/,/
CC1Cc2cc(S(=O)(=O)CCC(=O)NCc3ccco3)ccc2N1C(=O)C1CC1 (centres undefined),.,.,.,.,.,.,/,/
O=c1[nH]nc(Cc2ccc(-c3ccccc3Cl)o2)c2ccccc12,.,.,.,.,.,47,.,.
COc1ccc(-c2cc(C(=O)OCC(=O)NC3CC3)c3ccccc3n2)cc1,.,.,/,.,.,.,/,/
COc1ccccc1NS(=O)(=O)c1cc([N+](=O)[O-])ccc1N/N=C/c1c[nH]c2ccccc12,54,.,.,.,.,.,.,.
Cc1ccc([N+](=O)[O-])cc1NC(=O)Cc1ccc(F)cc1,.,.,.,.,.,.,/,/
Cc1cccc(NC(=O)C2CCCN2C(=O)Oc2ccccc2)c1C (centres undefined),.,.,.,.,.,.,.,.
O=C(Nc1ncn[nH]1)c1ccc(Cl)c(S(=O)(=O)N2CCCCCC2)c1,.,.,.,.,.,.,.,.
COc1ccc2cc(C(=O)C3CCCN(C(=O)CCc4cnn(C)c4)C3)ccc2c1 (centres undefined),.,.,.,.,.,.,/,/
Cc1ccc(Cn2ncc3c(N4CCN(Cc5ccc(Cl)cc5)CC4)ncnc32)cc1,.,.,.,.,.,.,/,/
O=C(O)CNC(=S)NCc1ccccc1,.,.,.,.,.,.,/,/
O=c1c2[nH]c3ccccc3c2ncn1Cc1ccco1,.,.,.,.,.,.,/,/
O=C(N[C@H](Cc1ccccc1)C(=O)NCc1ccccn1)[C@H]1O[C@@H](n2ccc(=O)[nH]c2=O)[C@H](O)[C@@H]1O,.,/,/,.,/,/,/,/
O=C1CN(C(=O)CCCc2c[nH]c3ccccc23)c2ccccc2N1,.,.,.,.,.,59,30,.
CCN1C/C(=C/c2ccc(N3CCOCC3)cc2)C(=O)/C(=C/c2ccc(N3CCOCC3)cc2)C1,.,.,.,.,.,.,34,34
CS(=O)(=O)N(Cc1ccco1)CC(O)Cn1c2ccccc2c2ccccc21 (centres undefined),.,.,.,.,.,51,30,.
